# Assay results: ChEMBL document CHEMBL1123840, “Synthesis and evaluation of melphalan-containing N,N-dialkylenkephalin analogues as irreversible antagonists of the delta opioid receptor” (J Med Chem, 1987)
# Values joined by “and” are separate entries in the source; they are usually repeats but may differ in a detail not shown here. Identical values can stand only once. Square brackets hold non-standard residues; d marks the D form. Peptide text beside a SMILES is read from it. * marks the point of attachment. ξ: configuration not given here. Tyr(Nα,Nα-Bn2) = O=C([C@H](Cc1ccc(O)cc1)N(Cc1ccccc1)Cc1ccccc1)*; Phe(4-N(CH2CH2Cl)2) = N[C@@H](Cc1ccc(N(CCCl)CCCl)cc1)C(=O)O; ξPhe(4-N(CH2CH2Cl)2) = NC(Cc1ccc(N(CCCl)CCCl)cc1)C(=O)O; X1 = O=C(C(Cc1ccc(O)cc1)N(Cc1ccccc1)Cc1ccccc1)*; ξL = CC(C)CC(N)C(=O)O; Aib = CC(C)(N)C(=O)O
# Columns and labels:
# [1] = target: Delta-type opioid receptor (Mus musculus) (UniProt P32300); test: Ratio of IC50 of DADLE (agonist) after 10 min of incubation along with compound (antagonist) and IC50 of agonist in the absence of compound for Opioid receptor delta 1 at 10 uM in MVD assay; assay type: functional
# Sequence of Delta-type opioid receptor (Mus musculus) (P32300 whole entry): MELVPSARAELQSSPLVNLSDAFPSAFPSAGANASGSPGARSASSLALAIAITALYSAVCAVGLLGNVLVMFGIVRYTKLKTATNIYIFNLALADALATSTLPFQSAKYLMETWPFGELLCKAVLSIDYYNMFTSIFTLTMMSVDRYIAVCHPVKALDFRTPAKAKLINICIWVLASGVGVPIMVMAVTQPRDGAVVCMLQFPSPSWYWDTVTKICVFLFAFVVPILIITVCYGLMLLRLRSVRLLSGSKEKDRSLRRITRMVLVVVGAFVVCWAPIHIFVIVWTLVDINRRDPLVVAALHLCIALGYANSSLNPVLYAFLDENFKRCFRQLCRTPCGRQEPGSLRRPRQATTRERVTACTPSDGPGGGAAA
# How it was run: (§1)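 Reversible antagonism was measured in electrically stimulated isolated tissue (MVD or GPI) with the antagonist present. Agonists were morphine (μ), ethylketazocine (κ) and DADLE (δ). The value is the agonist IC50 with antagonist divided by the IC50 without it, i.e. the fold rightward shift of the agonist dose-response curve. Mean ± SEM, n = 3 unless otherwise noted.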
# [2] = target: T1, Opioid receptor (Mus musculus) (UniProt P42866+P32300+P33534); test: (§2) Reversible opioid agonist activity in the electrically stimulated mouse vas deferens(MVD) at 1 uM concentration; assay type: functional
# T1 sequence (P32300 whole entry, looked up): as the sequence (P32300 whole entry) above
# T1 sequence (P33534 whole entry, looked up): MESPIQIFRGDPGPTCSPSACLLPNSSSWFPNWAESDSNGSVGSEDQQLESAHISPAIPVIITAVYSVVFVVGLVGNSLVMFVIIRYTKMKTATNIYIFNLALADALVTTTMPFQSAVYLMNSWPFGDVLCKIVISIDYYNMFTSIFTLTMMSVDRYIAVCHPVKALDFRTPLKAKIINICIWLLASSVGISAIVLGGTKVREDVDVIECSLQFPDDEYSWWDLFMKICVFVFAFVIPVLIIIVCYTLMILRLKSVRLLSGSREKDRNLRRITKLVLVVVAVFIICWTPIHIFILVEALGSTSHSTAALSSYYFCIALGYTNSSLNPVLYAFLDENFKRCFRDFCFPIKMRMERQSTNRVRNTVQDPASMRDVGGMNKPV
# T1 sequence (P42866 whole entry, looked up): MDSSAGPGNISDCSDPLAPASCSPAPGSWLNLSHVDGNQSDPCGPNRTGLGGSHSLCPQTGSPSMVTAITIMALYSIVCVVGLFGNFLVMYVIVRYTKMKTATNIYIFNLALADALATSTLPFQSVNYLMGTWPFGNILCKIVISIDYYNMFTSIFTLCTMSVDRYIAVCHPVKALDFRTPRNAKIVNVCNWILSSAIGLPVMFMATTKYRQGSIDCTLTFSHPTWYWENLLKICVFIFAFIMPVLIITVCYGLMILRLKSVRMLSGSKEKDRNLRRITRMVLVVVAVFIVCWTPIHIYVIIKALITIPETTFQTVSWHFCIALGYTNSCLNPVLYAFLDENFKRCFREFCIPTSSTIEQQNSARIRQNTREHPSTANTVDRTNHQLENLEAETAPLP
# [3] = target: T2, Opioid receptors; mu/kappa/delta (Homo sapiens) (UniProt P41145+P41143+P35372); settings: Cavia porcellus; Ileum; 1 uM
# T2 sequence (P35372 whole entry, looked up): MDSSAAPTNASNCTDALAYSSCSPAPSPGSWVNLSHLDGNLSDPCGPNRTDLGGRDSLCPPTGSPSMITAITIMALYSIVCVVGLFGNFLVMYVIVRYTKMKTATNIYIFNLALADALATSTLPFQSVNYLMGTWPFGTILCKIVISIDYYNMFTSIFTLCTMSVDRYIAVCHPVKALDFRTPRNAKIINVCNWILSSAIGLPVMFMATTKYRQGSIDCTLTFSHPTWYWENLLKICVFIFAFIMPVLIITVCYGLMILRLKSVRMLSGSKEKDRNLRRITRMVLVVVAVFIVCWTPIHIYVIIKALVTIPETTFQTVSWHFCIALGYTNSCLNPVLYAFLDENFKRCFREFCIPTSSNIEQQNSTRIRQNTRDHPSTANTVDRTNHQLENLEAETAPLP
# T2 sequence (P41143 whole entry, looked up): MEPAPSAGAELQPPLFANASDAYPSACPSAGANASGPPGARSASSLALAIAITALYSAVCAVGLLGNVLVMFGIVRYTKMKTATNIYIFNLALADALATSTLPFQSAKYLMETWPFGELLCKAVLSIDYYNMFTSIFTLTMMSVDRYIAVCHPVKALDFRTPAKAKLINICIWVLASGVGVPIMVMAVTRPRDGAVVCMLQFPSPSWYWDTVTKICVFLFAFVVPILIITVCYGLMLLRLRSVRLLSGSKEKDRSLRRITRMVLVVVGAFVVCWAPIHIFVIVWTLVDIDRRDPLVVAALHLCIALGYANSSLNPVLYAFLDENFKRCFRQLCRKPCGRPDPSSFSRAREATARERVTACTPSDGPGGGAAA
# T2 sequence (P41145 whole entry, looked up): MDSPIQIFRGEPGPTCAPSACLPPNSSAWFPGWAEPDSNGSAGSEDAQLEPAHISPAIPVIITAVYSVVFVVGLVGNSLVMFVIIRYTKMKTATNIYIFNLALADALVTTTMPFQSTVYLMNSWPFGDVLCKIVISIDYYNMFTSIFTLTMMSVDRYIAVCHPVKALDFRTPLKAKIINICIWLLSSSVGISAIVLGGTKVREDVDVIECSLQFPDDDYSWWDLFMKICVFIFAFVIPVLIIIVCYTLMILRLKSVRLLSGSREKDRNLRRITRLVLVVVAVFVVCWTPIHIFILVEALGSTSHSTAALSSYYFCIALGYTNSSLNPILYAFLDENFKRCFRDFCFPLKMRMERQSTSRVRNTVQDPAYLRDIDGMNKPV
# [4] = target: Mu-type opioid receptor (Cavia porcellus) (UniProt P97266); settings: 1 uM
# Sequence of Mu-type opioid receptor (Cavia porcellus) (P97266 whole entry): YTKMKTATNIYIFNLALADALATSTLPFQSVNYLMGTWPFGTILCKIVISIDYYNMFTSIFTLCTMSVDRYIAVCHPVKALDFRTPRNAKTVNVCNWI
# [5] = organism: Mus musculus; test: Ratio of IC50 of morphine (agonist) expossed to the compound for 10 min and then washed 30 times to Ratio of IC50 of morphine (agonist) prior to exposure to compound; assay type: functional
# How it was run: (§3)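 Irreversible antagonism was measured in isolated tissue. The tissue was exposed to the compound for 10 min (30 min in some cases), then washed 30 times with fresh buffer to remove non-covalently bound ligand. Agonist IC50 was then redetermined. The ratio is this post-wash IC50 over the agonist IC50 in the same tissue before exposure. Mean ± SEM, n = 3 unless otherwise noted.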
# [6] = target: Mu-type opioid receptor (Mus musculus) (UniProt P42866); settings: 10 uM
# Sequence of Mu-type opioid receptor (Mus musculus) (P42866 whole entry): as the sequence (P42866 whole entry, looked up) above
# [7] = target: Mu-type opioid receptor (Mus musculus) (UniProt P42866); test: Ratio of IC50 of […] (agonist) after 10 min of incubation along with compound (antagonist) and IC50 of agonist in absence of compound for Opioid receptor mu 1 at 1 uM in MVD assay; assay type: functional; how it was run: as §1
# [8] = target: Delta-type opioid receptor (Mus musculus) (UniProt P32300); test: Ratio of IC50 of DADLE (agonist) after 10 min of incubation along with compound (antagonist) and IC50 of agonist in the absence of compound for Opioid receptor delta 1 at 1 uM in MVD assay; assay type: functional; how it was run: as §1
# [9] = target: T1, Opioid receptor (Mus musculus); test: Reversible opioid agonist activity in the electrically stimulated mouse vas deferens(MVD) at 10 uM of concentration; assay type: functional
# [10] = target: Kappa-type opioid receptor (Cavia porcellus) (UniProt P41144); test: Ratio of IC50 of ethylketazocine (agonist) after 10 min of incubation along with compound (antagonist) and IC50 of agonist in absence of compound for Opioid receptor kappa 1 at 1 uM in GPI assay (Exp 2); assay type: functional; how it was run: as §1
# Sequence of Kappa-type opioid receptor (Cavia porcellus) (P41144 whole entry): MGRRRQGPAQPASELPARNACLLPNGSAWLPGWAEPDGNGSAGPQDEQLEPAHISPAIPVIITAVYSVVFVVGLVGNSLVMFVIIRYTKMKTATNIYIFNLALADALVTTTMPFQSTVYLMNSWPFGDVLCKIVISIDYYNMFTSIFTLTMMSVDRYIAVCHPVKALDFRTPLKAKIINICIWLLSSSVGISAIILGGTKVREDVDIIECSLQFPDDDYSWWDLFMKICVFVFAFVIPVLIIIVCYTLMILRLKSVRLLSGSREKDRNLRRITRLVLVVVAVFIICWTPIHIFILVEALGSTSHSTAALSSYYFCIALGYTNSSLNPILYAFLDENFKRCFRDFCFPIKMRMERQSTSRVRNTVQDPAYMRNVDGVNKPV
# [11] = target: Kappa-type opioid receptor (Cavia porcellus) (UniProt P41144); test: Ratio of IC50 of ethylketazocine (agonist) after 10 min of incubation along with compound (antagonist) and IC50 of agonist in absence of compound for Opioid receptor kappa 1 at 1 uM in GPI assay (Exp 1); assay type: functional; how it was run: as §1
# [12] = target: T2, Opioid receptors; mu/kappa/delta (Homo sapiens); test: (§4) Reversible opioid agonist activity in the electrically stimulated guinea pig ileum(GPI) at 1 uM concentration (Exp 2); assay type: functional, tissue-based; settings: Cavia porcellus, target entry is the homologue from another species
# [13] = organism: Mus musculus; test: Ratio of IC50 of DADLE (agonist) expossed to the compound for 10 min and then washed 30 times to Ratio of IC50 of morphine (agonist) prior to exposure to compound; assay type: functional; how it was run: as §3
# [14] = target: Mu-type opioid receptor (Cavia porcellus) (UniProt P97266); settings: 1 uM; remark: listed apart in the source
# [15] = target: Delta-type opioid receptor (Homo sapiens) (UniProt P41143); settings: Cavia porcellus; 1 uM
# Sequence of Delta-type opioid receptor (Homo sapiens) (P41143 whole entry): as the sequence (P41143 whole entry, looked up) above
# [16] = organism: Cavia porcellus; test: Reversible opioid agonist activity in the electrically stimulated guinea pig ileum(GPI) at 1 uM concentration (Exp 1); assay type: functional
# [17] = target: Delta-type opioid receptor (Mus musculus) (UniProt P32300); settings: 10 uM
# [18] = target: Delta-type opioid receptor (Mus musculus) (UniProt P32300); test: Ratio of IC50 of DADLE (agonist) after 10 min of incubation along with compound (antagonist) and IC50 of agonist in the absence of compound for delta opioid receptor at 1 uM in MVD assay; assay type: functional; how it was run: as §1
# [19] = target: Delta-type opioid receptor (Homo sapiens) (UniProt P41143); settings: Cavia porcellus; 1 uM; remark: listed apart in the source
# [20] = target: Kappa-type opioid receptor (Cavia porcellus) (UniProt P41144); settings: 1 uM
# [21] = target: Mu-type opioid receptor (Homo sapiens) (UniProt P35372); test: Ratio of IC50 of […] (agonist) after 10 min of incubation along with compound (antagonist) and IC50 of agonist in absence of compound for mu opioid receptor at 1 uM in MVD assay; assay type: functional; settings: Mus musculus; how it was run: as §1
# Sequence of Mu-type opioid receptor (Homo sapiens) (P35372 whole entry): as the sequence (P35372 whole entry, looked up) above
# [22] = organism: Mus musculus; test: as §2; assay type: functional
# [23] = target: Kappa-type opioid receptor (Cavia porcellus) (UniProt P41144); test: Ratio of IC50 of ethylketazocine (agonist) after 10 min of incubation along with compound (antagonist) and IC50 of agonist in absence of compound for kappa opioid receptor at 1 uM in GPI assay (Exp 1); assay type: functional; how it was run: as §1
# [24] = target: Delta-type opioid receptor (Homo sapiens) (UniProt P41143); settings: Cavia porcellus; 1 uM; remark: listed apart in the source
# [25] = organism: Cavia porcellus; test: as §4
# [26] = target: Mu-type opioid receptor (Cavia porcellus) (UniProt P97266); test: Ratio of IC50 of […] (agonist) after 10 min of incubation along with compound (antagonist) and IC50 of agonist in absence of compound for mu opioid receptor at 1 uM in GPI assay (Exp 2); assay type: functional; how it was run: as §1
# [27] = organism: Cavia porcellus; test: Reversible opioid antagonist activity in the electrically stimulated guinea pig ileum(GPI). Antagonist activity was evaluated with morphine at 0.02 uM concentration (Exp 2); assay type: functional
# [28] = organism: Cavia porcellus; test: as §4; assay type: functional
# [29] = target: Mu-type opioid receptor (Cavia porcellus) (UniProt P97266); test: Ratio of IC50 of […] (agonist) after 10 min of incubation along with compound (antagonist) and IC50 of agonist in absence of compound for mu opioid receptor at 1 uM in GPI assay; assay type: functional; how it was run: as §1
# [30] = target: Kappa-type opioid receptor (Cavia porcellus) (UniProt P41144); test: Ratio of IC50 of ethylketazocine (agonist) after 10 min of incubation along with compound (antagonist) and IC50 of agonist in absence of compound for kappa opioid receptor at 1 uM in GPI assay; assay type: functional; how it was run: as §1
structure (smiles),measurement,setting,value
CC(C)CC(NC(=O)C(Cc1ccc(N(CCCl)CCCl)cc1)NC(=O)CNC(=O)CNC(=O)C(Cc1ccc(O)cc1)N(Cc1ccccc1)Cc1ccccc1)C(=O)O (stereo unspecified) (X1-GG[ξPhe(4-N(CH2CH2Cl)2)][ξL]-OH),IC50 ratio,[1],7.7
same,inhibition,[2],16.2%
same,inhibition,[3],4.8%
same,IC50 ratio,[4],0.5
same,IC50 ratio,[5],1.2
same,IC50 ratio,[6],1.7
same,IC50 ratio,[7],1
same,IC50 ratio,[8],3
same,inhibition,[9],18.3%
same,IC50 ratio,[10],0.4
same,IC50 ratio,[11],0.4
same,inhibition,[12],10%
same,IC50 ratio,[13],2.4
same,IC50 ratio,[14],0.7
"CC(C)C[C@H](NC(=O)[C@H](Cc1ccccc1)NC(=O)CNC(=O)CNC(=O)[C@H](Cc1ccc(O)cc1)N(Cc1ccccc1)Cc1ccccc1)C(=O)O ({Tyr(Nα,Nα-Bn2)}-GGFL-OH)",IC50 ratio,[15],2.5
same,inhibition at 1 µM,[16],1.9%
same,IC50 ratio,[17],96.9
same,IC50 ratio,[5],1
same,IC50 ratio,[18],6.6
same,IC50 ratio,[19],0.8
same,IC50 ratio,[20],1
same,IC50 ratio,[21],0.6
same,inhibition at 1 µM,[22],11.4%
same,IC50 ratio,[23],1
same,IC50 ratio,[24],1.2
same,inhibition at 1 µM,[25],2.9%
"CC(C)C[C@H](NC(=O)[C@H](Cc1ccccc1)NC(=O)C(C)(C)NC(=O)C(C)(C)NC(=O)[C@H](Cc1ccc(O)cc1)N(Cc1ccccc1)Cc1ccccc1)C(=O)O ({Tyr(Nα,Nα-Bn2)}-[Aib][Aib]FL-OH)",IC50 ratio,[26],0.7
same,inhibition at 1 µM,[16],68.7%
same,IC50 ratio,[18],5.6
same,IC50 ratio,[27],1.3
same,IC50,[28],300 nM
same,IC50 ratio,[21],1
same,inhibition at 1 µM,[22],25.7%
same,IC50 ratio,[23],1
"CC(C)C[C@H](NC(=O)[C@H](Cc1ccc(N(CCCl)CCCl)cc1)NC(=O)C(C)(C)NC(=O)C(C)(C)NC(=O)[C@H](Cc1ccc(O)cc1)N(Cc1ccccc1)Cc1ccccc1)C(=O)O ({Tyr(Nα,Nα-Bn2)}-[Aib][Aib][Phe(4-N(CH2CH2Cl)2)]L-OH)",IC50 ratio,[29],0.4 and 1
same,Inhibition,[16],12.5%
same,inhibition at 1 µM,"[16]; Cavia porcellus, Ileum",9.4%
same,IC50 ratio,[30],0.2 and 0.3
same,IC50 ratio,[18],1.2
same,IC50 ratio,[21],1
same,inhibition at 1 µM,[22],22.5%
